From ChEMBL document CHEMBL4627246, “Pyroglutamide-Based P2X7 Receptor Antagonists Targeting Inflammatory Bowel Disease” (J Med Chem, 2020)
Activity calls are given as the source filed them. Unless noted, the calls are words filed in the database; no cut-off is given here.

How the values were obtained:
[1] = biological target: T1, P2X purinoceptor 7 (Homo sapiens) (UniProt Q99572); assay: Inhibition of human P2X7 expressed in human HEK293 cells assessed as reduction in BzATP-stimulated TO-PRO-3 incorporation at 10 uM preincubated with compound and TO-PRO-3 for 15 mins prior to BzATP addition and measured after 1 hr by Fluo-3AM dye based flow cytometry relative to control; format: cell-based
T1 sequence (whole entry): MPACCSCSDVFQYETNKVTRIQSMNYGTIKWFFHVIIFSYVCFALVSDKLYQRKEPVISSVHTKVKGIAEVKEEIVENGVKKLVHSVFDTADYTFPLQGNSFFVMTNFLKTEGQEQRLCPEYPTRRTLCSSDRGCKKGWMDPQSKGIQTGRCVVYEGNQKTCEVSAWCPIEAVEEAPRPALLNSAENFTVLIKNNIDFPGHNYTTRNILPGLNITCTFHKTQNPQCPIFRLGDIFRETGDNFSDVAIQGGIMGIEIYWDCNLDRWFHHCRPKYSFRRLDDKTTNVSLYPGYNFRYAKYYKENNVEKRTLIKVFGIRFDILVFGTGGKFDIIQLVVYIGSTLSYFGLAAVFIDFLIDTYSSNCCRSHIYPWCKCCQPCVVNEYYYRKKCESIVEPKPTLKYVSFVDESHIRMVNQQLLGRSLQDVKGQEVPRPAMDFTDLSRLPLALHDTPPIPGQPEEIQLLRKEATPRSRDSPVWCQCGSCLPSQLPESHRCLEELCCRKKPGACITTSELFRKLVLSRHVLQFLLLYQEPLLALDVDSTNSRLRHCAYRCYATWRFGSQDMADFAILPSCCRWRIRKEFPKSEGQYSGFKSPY
Summary of the method: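 HEK-293 cells overexpressing human P2RX7 loaded with Fluo-3 AM, then incubated with TO-PRO-3 (large pore uptake) and propidium iodide (viability) plus compound (10⁻⁵ M single point) for 15 min before BzATP 100 µM. After 1 h, flow cytometry; percentage of Fluo-3/TO-PRO-3 double-positive cells calculated. Mean of n ≥ 2 with positive control.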

[2] = biological target: T2, P2X purinoceptor 1 (Homo sapiens) (UniProt P51575); assay: Antagonist activity at P2X1 receptor in human platelet assessed as inhibition of thrombin-induced platelet aggregation at 10 '-5 to 10^-6 mol/L pretreated with compound and LPS/BzATP for 10 mins followed by thrombin addition and measured for 8 mins by aggregometry analysis; format: cell-based
T2 sequence (whole entry): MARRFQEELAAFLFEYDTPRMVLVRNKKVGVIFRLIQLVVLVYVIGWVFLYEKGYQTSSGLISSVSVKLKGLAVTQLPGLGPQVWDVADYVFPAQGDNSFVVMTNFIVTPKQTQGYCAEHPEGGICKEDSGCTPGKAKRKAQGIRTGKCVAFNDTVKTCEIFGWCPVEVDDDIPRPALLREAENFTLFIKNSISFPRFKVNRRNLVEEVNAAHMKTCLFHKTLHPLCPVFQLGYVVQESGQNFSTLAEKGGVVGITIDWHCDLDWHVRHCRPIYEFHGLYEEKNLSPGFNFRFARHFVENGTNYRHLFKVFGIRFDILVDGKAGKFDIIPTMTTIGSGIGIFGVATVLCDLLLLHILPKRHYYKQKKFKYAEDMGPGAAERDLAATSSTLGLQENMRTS

P2X purinoceptor 7 = biological target: T3, P2X purinoceptor 7 (Homo sapiens, UniProt Q99572); assay: Displacement of [3H]-A804598 from human P2X7 expressed in human HEK293 cell membrane incubated for 1 hr by microplate scintillation counting method; format: cell membranes
T3 sequence (Q99572 whole entry): T1 sequence (whole entry)

[3] = biological target: T1, P2X purinoceptor 7 (Homo sapiens); assay: Antagonist activity at P2X7 receptor in human THP-1 cells assessed as inhibition of LPS and BzATP-induced IL-1beta production at 10^-6 mol/L pretreated with compound followed by LPS/BzATP addition and measured after 2 to 6 hrs by ELISA; format: cell-based; details: TDE = time-dependent effect
Summary of the method: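 PMA (100nM)-differentiated THP-1 macrophages (RPMI 1640, 10% FCS), 10^6 cells, pretreated with antagonist at […], then challenged with LPS 10 μmol/L and BzATP 70 μmol/L at 37 °C, 5% CO2; IL1β measured by ELISA, including the 6 h point; mean ± SD, P<0.05 significant.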

[4] = Drug metabolism in mouse measured after 40 mins; format: ADME; details: read-out: Drug metabolism
[5] = biological target: T1, P2X purinoceptor 7 (Homo sapiens); assay: Antagonist activity at P2X7 receptor in human THP-1 cells assessed as inhibition of LPS and BzATP-induced IL-1beta production at 10^-5 mol/L pretreated with compound followed by LPS/BzATP addition and measured after 2 to 6 hrs by ELISA; format: cell-based
Summary of the method: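 THP-1 monocytes grown in RPMI 1640 + 10% FCS, differentiated to macrophages with PMA (100nM); 10^6 cells pretreated with antagonist at 10^-5 mol/L, then exposed to LPS 10 μmol/L plus BzATP 70 μmol/L at 37 °C, 5% CO2; IL1β quantified by ELISA in samples at 2, 4 and 6 h; mean ± SD, significance P<0.05.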

[6] = Metabolic stability in human liver microsomes assessed as half life at 0.2 mg/ml incubated for 60 mins by UPLC/MS-MS analysis; format: ADME, Microsome
[7] = Metabolic stability in human hepatocytes; format: ADME, cell-based, Hepatocyte
[8] = Solubility of compound in saline at 1mg/ml; format: physicochemical; details: buffer
[9] = biological target: T1, P2X purinoceptor 7 (Homo sapiens); assay: Antagonist activity at P2X7R in human THP1 cells assessed as inhibition of LPS and BzATP-induced ROS production at 10^-5 mol/L pretreated with compound followed by LPS/BzATP addition and measured up to 5 hrs by kinetic chemiluminescence based fluorometric analysis; format: cell-based; details: THP-1
Summary of the method: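 PMA-differentiated THP-1 macrophages (10^5 cells) in RPMI 1640 + 10% FBS pretreated with antagonist at 10^-5 mol/L, then LPS 10 μmol/L plus BzATP 70 μmol/L at 37 °C, 5% CO2; horseradish peroxidase (50 μg/mL) and luminol (50 μM) mixture added, chemiluminescence read on a fluorometer; cell-free H2O2 serves as positive control.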

[10] = Metabolic stability in human liver microsomes assessed as intrinsic clearance at 0.2 mg/ml incubated for 60 mins by UPLC/MS-MS analysis; format: ADME, Microsome; details: read-out: CLH
HEK293 = assay: Cytotoxicity against human HEK293 cells assessed as reduction in cell viability at 10^-5 mol/L incubated for 72 hrs; format: cell-based; details: hek293, 72 h, 10 µM
Summary of the method: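 Wild-type and P2RX7-transfected HEK293 cells exposed to compound for 72 hours; viability compared against untreated control.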

[11] = biological target: T1, P2X purinoceptor 7 (Homo sapiens); assay: Antagonist activity at P2X7R in human THP1 cells assessed as inhibition of LPS and BzATP-induced ROS production at 10^-6mol/L pretreated with compound followed by LPS/BzATP addition and measured after 5 hrs by kinetic chemiluminescence based fluorometric analysis; format: cell-based; details: THP-1
Summary of the method: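 Differentiated THP-1 macrophages (10^5 cells, RPMI 1640 + 10% FBS) pretreated with antagonist at 10^-6 mol/L before LPS (10 μmol/L) and BzATP (70 μmol/L), 37 °C, 5% CO2; ROS detected as luminol (50 μM)/horseradish peroxidase (50 μg/mL) chemiluminescence on a fluorometer; H2O2 without cells as positive control.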

Structure (SMILES): O=C(NCc1ccc(Cl)cc1Cl)[C@@H]1CCC(=O)N1c1ccc(Cl)cc1Cl
- inhibition [1]: 0%

Structure (SMILES): CN1CCN(/C=C2\C[C@@H](C(=O)NCc3ccc(Cl)cc3Cl)N(c3cccs3)C2=O)CC1
- inhibition [1]: 49%

Structure (SMILES): O=C(NCCc1ccc(Cl)cc1Cl)[C@@H]1CCC(=O)N1c1ccccc1
- inhibition [1]: 0%

Structure (SMILES): COc1ccc(N2C(=O)[C@@H]3C/C(=C\N(C)C)C(=O)N3C2N(C)C)cc1 (stereo partly drawn)
- inhibition [1]: 0%

Structure (SMILES): CCCCCCN1C(=O)[C@@H]2C/C(=C\N(C)C)C(=O)N2C1N(C)C (stereo partly drawn)
- inhibition [1]: 0%

Structure (SMILES): CN(Cc1ccccc1)C(=O)[C@@H]1CCC(=O)N1Cc1ccc(Cl)cc1Cl
- inhibition [1]: 0%

Structure (SMILES): O=C(NCc1ccccc1Cl)[C@@H]1CCC(=O)N1Cc1ccccc1Cl
- inhibition [1]: 0%

Structure (SMILES): COc1cc(CNC(=O)[C@@H]2CCC(=O)N2)cc(OC)c1OC
- inhibition [1]: inactive

Structure (SMILES): O=C(NCc1ccccc1Cl)[C@@H]1CCC(=O)N1Cc1ccccc1
- inhibition [1]: 0%

Structure (SMILES): O=C(NCc1ccc(Cl)cc1Cl)[C@@H]1CCC(=O)N1C(c1ccc(Cl)cc1)c1ccc(Cl)cc1
- inhibition [1]: 0%

Structure (SMILES): O=C(NCc1ccc(Cl)cc1Cl)[C@@H]1CCC(=O)N1c1cscn1
- Activity [2]: inactive
- IC50 (P2X purinoceptor 7): 384 nM
- Ki (P2X purinoceptor 7): 78 nM
- inhibition [3]: Tde
- metabolised at 40 min [4]: 98%
- inhibition [5]: Active
- half-life [6]: 4.8 min
- Stability [7]: Unstable
- solubility [8]: Insoluble
- inhibition [1]: 98%
- inhibition [9]: Active
- microsomal CLint [10]: 379 µL/min/mg
- Activity (HEK293): Non-Toxic

Structure (SMILES): O=C(NCc1ccc(Cl)cc1Cl)[C@@H]1CCC(=O)N1Cc1ccccc1
- inhibition [1]: 100%

Structure (SMILES): CN(C)C(=O)[C@@H]1CCC(=O)N1
- inhibition [1]: inactive

Structure (SMILES): COc1ccc(N2C(=O)CC[C@H]2C(=O)NCc2ccc(Cl)cc2Cl)cc1
- inhibition [1]: 0%

Structure (SMILES): O=C(NCc1ccccc1Cl)[C@@H]1CCC(=O)N1c1ccccc1
- inhibition [1]: 0%

Structure (SMILES): O=C(NCc1ccc(Cl)cc1Cl)[C@@H]1CCC(=O)N1c1ccc(Cl)cc1
- inhibition [1]: 0%

Structure (SMILES): COc1ccc(CN2C(=O)CC[C@H]2C(=O)NCCc2ccccc2)cc1
- inhibition [1]: 0%

Structure (SMILES): O=C(NCc1ccc(Cl)cc1Cl)[C@@H]1CCC(=O)N1c1ccsc1
- Activity [2]: inactive
- IC50 (P2X purinoceptor 7): 1250 nM
- Ki (P2X purinoceptor 7): 256 nM
- inhibition [3]: Tde
- metabolised at 40 min [4]: 99.9%
- inhibition [5]: Active
- half-life [6]: 2.5 min
- Stability [7]: Unstable
- inhibition [11]: Active
- solubility [8]: Insoluble
- inhibition [1]: 78%
- inhibition [9]: Active
- microsomal CLint [10]: 762 µL/min/mg
- Activity (HEK293): Non-Toxic

Structure (SMILES): O=C(Nc1ccc(Cl)cc1Cl)[C@@H]1CCC(=O)N1Cc1ccccc1Cl
- inhibition [1]: 0%

Structure (SMILES): O=C1N[C@H](C(=O)NCc2ccc(Cl)cc2Cl)C/C1=C\N1CCOCC1
- inhibition [1]: 56%

Structure (SMILES): C[n+]1ccccc1C(=O)NCc1ccc(Cl)cc1Cl.[I-]
- inhibition [1]: 0%

Structure (SMILES): COC(=O)[C@@H]1C/C(=C\NCc2ccc(Cl)cc2Cl)C(=O)N1C(=O)OC
- inhibition [1]: 99%

Structure (SMILES): CN(C)/C=C1\C[C@H]2C(=O)N(Cc3ccc(Cl)cc3Cl)C(N(C)C)N2C1=O (stereo partly drawn)
- inhibition [1]: 24%
